# ADAM10 inh: inhibitors of human ADAM10 | O14672 | recombinant ADAM10, EDANS/DABCYL FRET peptide cleavage, 3 h | inhibition, % at 7 µM | 370,000 tested, 0.62% active | AID 720582;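 active = inhibition above a per-campaign cutoff equal to the mean of compounds falling between control-based bounds plus 3 SD, cut at about 20% in these data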;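 note: 0% = DMSO wells while the 100% control is not disclosed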
# FAS TE block: inhibitors of human fatty acid synthase thioesterase domain; P49327; recombinant FAS-TE, OMFH fluorogenic substrate, fluorescence endpoint; inhibition, % at 15 µM; 360,000 tested, 0.67% active; AID 602261;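 active = compounds whose normalised, plate-corrected inhibition of enzyme fluorescence in the single-dose primary screen is 50% or more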;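 note: 0% = DMSO with enzyme and 100% = substrate without enzyme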
# SENP1 inh: SENP1 (human) catalytic domain inhibition. Q9P0U3. recombinant SENP1 catalytic domain, CyPet-SUMO1-YPet FRET cleavage. 360,000 tested, 0.21% active. inhibition, % at 10 µM;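 active = inhibition at least 30% at 10 µM, raw YFP signal under a set limit, fluorescence ratio 0.5 to 1.5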;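 note: 0% = enzyme with DMSO and 100% = no enzyme wells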
# Target sequence (Q9P0U3 419-644 limits assumed): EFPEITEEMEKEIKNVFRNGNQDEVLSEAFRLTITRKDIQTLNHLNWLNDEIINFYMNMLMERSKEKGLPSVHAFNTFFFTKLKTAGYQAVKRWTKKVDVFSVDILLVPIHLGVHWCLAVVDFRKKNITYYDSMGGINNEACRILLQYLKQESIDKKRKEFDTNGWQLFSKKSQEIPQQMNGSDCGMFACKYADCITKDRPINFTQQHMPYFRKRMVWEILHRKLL
#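 Test system: hSENP1 catalytic domain, recombinant; Amount: 20 pM final SENP1 enzyme; Medium: Tris pH 8 buffer plus EDTA, NaCl, BME, BSA, NP40, catalase; Schedule: 50 min enzyme reaction, room temperature, light-protected; Technique: FRET fluorescence in CFP and YFP emission channels; Controls: no-enzyme wells low, DMSO-plus-enzyme wells high control.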
# ADAM17 inh: ADAM17 inhibition, QFRET primary screen; inhibition, % at 6.95 µM; 370,000 tested, 0.83% active; recombinant ADAM17, EDANS/DABCYL FRET peptide cleavage;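 active = inhibition above the mean of compounds lying between control limits plus 3 SD, set per campaign, cut at about 8.5% in these data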;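 note: 0% = DMSO-only wells as the low control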
# ADAM10 confirm: human ADAM10 inhibition, confirmation; inhibition, % at 6.95 µM; ADAM10 QFRET peptide cleavage, EDANS fluorescence; 2,100 tested, 1% active; shares compounds with ADAM10 inh;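 active = inhibition above about 20% chosen separately for each screening run, limit read from the data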;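 note: 0% = DMSO wells and 100% = marimastat wells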
# ADAM17 counter: counter-screen for ADAM10 exosite inhibitors: inhibitors of human ADAM17 | inhibition, % at 6.95 µM | ADAM17 QFRET peptide cleavage, EDANS fluorescence | shares compounds with ADAM10 inh | 2,100 tested, 0.5% active;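 active = mean triplicate inhibition above the solvent-only control wells' mean plus 3 SD, cut at about 12% in these data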;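 note: 0% = DMSO wells and 100% = marimastat wells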
# ADAM10 ctr: inhibits human ADAM10 in ADAM17 exosite counter-screen | AID 743256 | shares compounds with ADAM17 inh | 2,900 tested, 47% active | recombinant ADAM10, EDANS/DABCYL FRET peptide cleavage, 3 h | inhibition, % at 6.95 µM;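 active = mean inhibition over the triplicate runs exceeds the activity threshold set in the earlier primary screen, cut at about 20% in these data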;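 note: 0% = DMSO wells and 100% = marimastat wells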
# ADAM17 confirm: human ADAM17 inhibition, confirmation; 2,900 tested, 65% active; recombinant ADAM17, EDANS/DABCYL QFRET peptide cleavage; inhibition, % at 6.95 µM; AID 743257; shares compounds with ADAM17 inh;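 active = mean inhibition across replicates above the hit cutoff set in the primary screen, cut at about 8.5% in these data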;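 note: 0% = DMSO wells and 100% = marimastat wells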
# * marks the source's active call; other numbers are inactive results; . = no result shown. Most compounds without a hit are left out; they make up all but 1.9% or so of the library.
SMILES,ADAM10 inh,FAS TE block,SENP1 inh,ADAM17 inh,ADAM10 confirm,ADAM17 counter,ADAM10 ctr,ADAM17 confirm
O=C(CSc1nnc(-c2ccccc2)n1-c1ccc(Cl)cc1)Nc1ccc(OCc2ccccc2)cc1,1,.,.,2,.,.,.,.
OC(CNCC(c1ccc(Cl)cc1Cl)c1c[nH]c2ccccc12)c1ccccc1 (configuration not stated),26*,42,3,12*,13,4,37*,17*
Cc1ccccc1CN(CC(=O)Nc1cccc([N+](=O)[O-])c1)S(=O)(=O)c1ccc(Cl)cc1,21*,31,1,9.7*,8,3,35*,19*
O=C(Cn1cnc2ccccc2c1=O)N1CCCCC1,7,.,.,-2,.,.,.,.
CC(=O)Oc1ccc(C(=O)Nc2cccc(C(=O)c3ccc(C)c(C)c3)c2)cc1,32*,22,3,16*,6,2,14,12*
COC(=O)C1CN(C2CC2)CCS(=O)(=O)N1Cc1cn(Cc2ccccc2)nn1 (configuration not stated),-5,.,.,0,.,.,.,.
COc1cc(C(=O)OCn2nnc3ccccc3c2=O)cc(OC)c1OC,1,0,5,-1,.,.,.,.
COC(=O)[C@]12C[C@H](CC(=O)NCc3cccs3)C(=O)N(Cc3ccc4c(c3)OCO4)C1=C[C@H](C(C)(C)C)O[C@@H]2C,7,.,.,3,.,.,.,.
Oc1ccccc1N=Nc1nc(-c2ccccc2)c(-c2ccccc2)[nH]1,26*,29,48*,9.9*,5,2,28*,12*
COC(=O)C(NC(=O)c1ccccc1C)(Nc1ncc(S(=O)(=O)c2ccc([N+](=O)[O-])cc2)s1)C(F)(F)F (configuration not stated),33*,36,1,12*,1,1,18,8
Cc1ccc(C)c(C(=O)COC(=O)CCCC(=O)Nc2cc(C(F)(F)F)ccc2Cl)c1,20*,41,-1,9.8*,4,2,25*,11*
Cc1ccccc1CNC(=O)c1cccc2c1C(=O)N(Cc1cccnc1)C2,-13,.,.,-4,.,.,.,.
CCC(C)NS(=O)(=O)c1ccc(NC(=O)C(Sc2ccccc2)c2ccccc2)cc1 (configuration not stated),41*,30,4,20*,8,3,42*,22*
Cc1ccc2nc(NC(=O)C3CCN(S(=O)(=O)c4cc([N+](=O)[O-])ccc4Cl)CC3)sc2c1,13,35,1,6,.,.,.,.
CN(Cc1ccccc1)C(=O)c1cccc(NC(=O)Cc2ccc(NC(=O)C3CCCN(C(=O)CCc4ccccc4)C3)cc2)c1 (configuration not stated),3,0,1,1,.,.,.,.
C[C@H]1COc2cc(Br)ccc2S(=O)(=O)N1Cc1cn(Cc2ccccc2)nn1,-6,.,.,-3,.,.,.,.
O=C(CSc1nnc(-c2cccnc2)n1-c1ccc(Cl)cc1)c1ccc(F)cc1,-3,.,.,-3,.,.,.,.
COC(=O)[C@]1(C#N)CC(=O)N(Cc2ccc(Cl)cc2)[C@@H]1c1ccc(OC)cc1,-3,.,.,1,.,.,.,.
O=C(CSc1nnc(-c2ccco2)c(-c2ccco2)n1)c1ccccc1,27*,6,-2,9.0*,4,2,-11,-1
C[C@H]1[C@H](NC(=O)c2cccc(C(F)(F)F)c2)CC[C@@]23CCCN2C(=O)CCC[C@@H]13,2,.,.,0,.,.,.,.
CCc1cc2c(nc1CC)CCCN2S(=O)(=O)c1ccc(C)cc1,-3,.,.,-1,.,.,.,.
Cc1cccc(NC(=O)Cc2noc3ccccc23)c1,12,-3,2,-1,.,.,.,.
C=CS(=O)(=O)N(Cc1ccccc1)[C@H](CO)CC(C)C,7,-9,1,2,.,.,.,.
COC(=O)[C@]12C[C@H](CC(=O)N3CCCC3)C(=O)N(Cc3ccco3)C1=C[C@H](C1CCCC1)O[C@@H]2C,4,.,.,-1,.,.,.,.
O=S(=O)(Nc1ccc(C(O)(C(F)(F)F)C(F)(F)F)cc1)c1cccc2ccccc12,34*,30,3,11*,0,0,40*,21*
SMILES,ADAM10 inh,FAS TE block,SENP1 inh,ADAM17 inh,ADAM10 confirm,ADAM17 counter,ADAM10 ctr,ADAM17 confirm
CC1(C(=O)OCC(=O)Nc2nc(-c3ccc(F)c(F)c3)cs2)CC1(Cl)Cl (configuration not stated),21*,34,-1,9.3*,8,2,24*,16*
CSc1ccc(-c2csc(N3CCC(C(N)=O)CC3)n2)cc1,-26,.,.,-6,.,.,.,.
Cc1nn(Cc2ccccc2Cl)c2sc(C(=O)NCc3ccc4c(c3)OCO4)cc12,23*,16,-2,12*,6,3,12,12*
C(=N\n1cnnc1)/c1ccc(OCc2cccc3ccccc23)cc1,23*,8,-1,9.7*,0,0,0,4
C[C@H](NC(=O)c1nc[nH]c1C(=O)NCC(=O)OC(C)(C)C)C(=O)OC(C)(C)C,-9,1,2,-6,.,.,.,.
CN(Cc1ccccc1)C(=O)c1ccc(NC(=O)Cc2cccc(NC(=O)C3CCCN(C(=O)CCc4ccccc4)C3)c2)cc1 (configuration not stated),24*,2,-1,14*,3,2,24*,14*
COc1ccc(N=C2SC(CC(=O)Nc3ccccc3)C(=O)N2Cc2ccco2)cc1 (configuration not stated),28*,30,1,9.3*,6,0,20*,14*
O=C(Nc1cccc(Cl)c1)N1CCN2C(=O)c3ccccc3C12c1ccccc1 (configuration not stated),23*,27,3,11*,3,1,20*,12*
CC(C)C[C@H](NC(=O)c1[nH]cnc1C(=O)N[C@@H](C)C(=O)OCc1ccccc1)C(=O)OC(C)(C)C,29*,16,-1,14*,4,2,39*,21*
COc1ccc(N=C2SC(CC(=O)Nc3ccccc3F)C(=O)N2Cc2ccco2)cc1 (configuration not stated),8,9,-1,5,.,.,.,.
COC(=O)[C@]12C[C@H](CC(=O)NCc3cccc(C(F)(F)F)c3)C(=O)N(Cc3ccco3)C1=C[C@H](C1CCCC1)O[C@@H]2C,21*,.,.,9.0*,7,1,17,8.9*
CC(C)C[C@H](NC(=O)c1nc[nH]c1C(=O)NCC(=O)OCc1ccccc1)C(=O)OC(C)(C)C,23*,19,0,8.9*,5,1,33*,16*

# Compound activity as filed in PubChem.
